Reference: ChEMBL document CHEMBL5096231, “Covalently Conjugated NOD2/TLR7 Agonists Are Potent and Versatile Immune Potentiators” (J Med Chem, 2022)
Active and inactive are the calls of the source. The calls are words filed in the database; no cut-off is given here.

Assays:
[1] = Cytotoxicity against HEK-Blue hNOD2 cells assessed as reduction in metabolic activity at 10 uM incubated for 18 hrs by MTS assay; format: toxicity, cell-based; conditions: human, hek-blue hnod2, 18 h
Outline: (§1)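 Cells (HEK-Blue NOD2, RAW-Blue or freshly isolated human PBMCs) seeded in duplicate and exposed to 10 μM compound or 0.1% DMSO vehicle for 18 h at 37 °C, 5% CO2. Metabolic activity then measured by CellTiter 96 AQueous One (MTS) assay.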

[2] = (§2) Induction of mouse ovalbumin specific CD4+ T cell activation assessed as increase in CD25 expression at 1 uM preincubated for 18 hrs with mouse BDMC cells in presence of ovalbumin followed by washout and further coincubated with CD4+ T cells and measured after 72 hrs by flow cytometry analysis (reference value: 10.9%); format: functional, CD4+ve Th
Outline: (§3)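 C57BL/6 BMDCs (GM-CSF 7 days, >90% CD11c+) pulsed 18 h with 1 μM compound, LPS 1 μg/mL or 0.1% DMSO plus OVA 50 μg/mL, washed. 1 × 10^4 BMDCs cocultured 72 h with 5 × 10^4 CFSE-labelled OT-II CD4+ or OT-I CD8+ T cells. Flow: live Thy1.2+ CD4+ or CD8+ cells scored as CD25+ CFSElow. Duplicates of two experiments.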

[3] = Induction of activation of human CD56+ CD3- NK cells co-cultured with human PBMC cells assessed as increase in IFN-gamma expression at 1 uM incubated for 24 hrs by flow cytometry analysis (reference value: 0.04%); format: functional, Natural killer cell
[4] = as §2, with “specific CD8-positive” for “specific CD4+”, “value: 12.6%)” for “value: 10.9%)”; format: functional; outline: as §3
[5] = Cytotoxicity against mouse RAW-Blue cells assessed as reduction in metabolic activity at 10 uM incubated for 18 hrs by MTS assay; format: toxicity, cell-based; outline: as §1
[6] = Induction of activation of human CD56+ CD3- NK cells co-cultured with human PBMC cells assessed as increase in CD69 expression at 1 uM incubated for 24 hrs by flow cytometry analysis (reference value: 2.7%); format: functional, Natural killer cell
[7] = Cytotoxicity against human PBMC cells assessed as reduction in metabolic activity at 10 uM incubated for 18 hrs by MTS assay; format: toxicity, cell-based; outline: as §1
[8] = Induction of activation of human CD56+ CD3- NK cells co-cultured with human PBMC cells assessed as increase in CD107a expression at 1 uM incubated for 24 hrs by flow cytometry analysis (reference value: 1.5%); format: functional, Natural killer cell
CD4+ve Th [9] = assay: Induction of mouse ovalbumin specific CD4+ T cell activation assessed as increase in IL-17A expression at 1 uM preincubated for 18 hrs with mouse BDMC cells in presence of ovalbumin followed by washout and further coincubated with CD4+ T cells and measured after 72 hrs; format: functional, cell-based
Outline: (§4)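 Supernatants taken after the 72 h coculture of washed BMDCs (18 h pretreatment with 1 μM compound, LPS 1 μg/mL or vehicle, plus OVA 50 μg/mL) with OT-II CD4+ or OT-I CD8+ T cells. Cytokines measured by mouse Th1/Th2/Th17 cytometric bead array. Duplicates of two independent experiments, mean ± SEM.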

PBMC [10] = assay: Immunostimulatory activity in human PBMC cells assessed as increase in IL-1beta production at 1 uM incubated for 18 hrs by flow cytometry analysis; format: functional, cell-based
Outline: (§5)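 PBMCs at 1 × 10^6 cells/mL treated with compound (1 μM), LPS (1 μg/mL) or 0.1% DMSO vehicle; cell-free supernatants collected after 18 h at 37 °C, 5% CO2. Cytokines quantified by human inflammatory cytokine bead array on flow cytometry with recombinant standard curves. Four independent experiments, mean ± SEM.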

MEC1 = assay: Cytotoxicity against human MEC1 cells cocultured with human PBMC cells assessed as inhibition of cell proliferation at 0.01 to 1 uM incubated with PBMC cells for 18 hrs followed by co-incubation with MEC-1 cells for 4 hrs by SYTOX blue staining based flow cytometric analysis; format: functional; conditions: dose 0.01-1 µM
Outline: (§6)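 Human PBMCs (Ficoll-isolated, healthy donors) pretreated 18 h in duplicate with compound (1 nM–1 μM) or 0.1% DMSO. CFSE-labelled K562 or MEC1 target cells then added, effector:target 40:1, 4 h at 37 °C. Sytox blue staining, flow cytometry; CFSE+Sytox+ cells counted as dead. Expressed relative to vehicle; three independent experiments, mean ± SEM.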

PBMC [11] = assay: Upregulation of IL12B gene transcription in human PBMC cells at 1 uM incubated for 18 hrs by KEGG analysis; format: functional, cell-based
Outline: (§7)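 PBMCs from three donors (2 × 10^6 cells/mL) exposed to 1 μM compound or 0.1% DMSO for 18 h at 37 °C. mRNA isolated, amplified, sequenced. DESeq2 differential expression, FDR <0.05 and fold change >2 or <0.5 versus vehicle; gene lists used for Metascape/KEGG enrichment.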

PBMC [12] = assay: Immunostimulatory activity in human PBMC cells assessed as increase in TNF production at 1 uM incubated for 18 hrs by flow cytometry analysis; format: functional, cell-based; outline: as §5
RAW-Blue = assay: Activation of NF-kappaB transcriptional activity in mouse RAW-Blue cells expressing NOD2 and TLR7 at 1 uM incubated for 18 hrs by quanti-blue/SEAP-based spectrophotometry analysis; format: cell-based; conditions: filed as activator
Outline: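 RAW-Blue cells pretreated 1 h with NOD2 antagonist SG84 (5 μM), TLR7 antagonist M5049 (1 μM), both, or neither, then given compound or 0.1% DMSO vehicle; 18 h at 37 °C, 5% CO2 in growth medium without Normocin/Zeocin. Supernatant mixed with QUANTI-Blue for 2 h at 37 °C, SEAP read at 630 nm. Activity relative to vehicle; three independent experiments, mean ± SEM.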

CD8-positive T cell [13] = assay: Induction of mouse ovalbumin specific CD8-positive T cell activation assessed as increase in IL-17A expression at 1 uM preincubated for 18 hrs with mouse BDMC cells in presence of ovalbumin followed by washout and further coincubated with CD4+ T cells and measured after 72 hrs; format: functional, cell-based; outline: as §4
PBMC [14] = assay: Upregulation of IL12A gene transcription in human PBMC cells at 1 uM incubated for 18 hrs by KEGG analysis; format: functional, cell-based; outline: as §7
PBMC [15] = assay: Upregulation of CXCL10 gene transcription in human PBMC cells at 1 uM incubated for 18 hrs by KEGG analysis; format: functional, cell-based; outline: as §7
PBMC [16] = assay: Immunostimulatory activity in human PBMC cells assessed as increase in IL-6 production at 1 uM incubated for 18 hrs by flow cytometry analysis; format: functional, cell-based; outline: as §5
CD8-positive T cell [17] = assay: Induction of mouse ovalbumin specific CD8-positive T cell activation assessed as increase in TNF expression at 1 uM preincubated for 18 hrs with mouse BDMC cells in presence of ovalbumin followed by washout and further coincubated with CD4+ T cells and measured after 72 hrs; format: functional, cell-based; outline: as §4
PBMC [18] = assay: Upregulation of CXCL11 gene transcription in human PBMC cells at 1 uM incubated for 18 hrs by KEGG analysis; format: functional, cell-based; outline: as §7
CD8-positive T cell [19] = assay: Induction of mouse ovalbumin specific CD8-positive T cell activation assessed as increase in IFN-gamma expression at 1 uM preincubated for 18 hrs with mouse BDMC cells in presence of ovalbumin followed by washout and further coincubated […] and measured after 72 hrs; format: functional, cell-based; outline: as §4
CD4+ve Th [20] = assay: Induction of mouse ovalbumin specific CD4+ T cell activation assessed as increase in IL-6 expression at 1 uM preincubated for 18 hrs with mouse BDMC cells in presence of ovalbumin followed by washout and further coincubated with CD4+ T cells and measured after 72 hrs; format: functional, cell-based; outline: as §4
PBMC [21] = assay: Upregulation of IL-26 gene transcription in human PBMC cells at 1 uM incubated for 18 hrs by KEGG analysis; format: functional, cell-based; outline: as §7
K562 = assay: Cytotoxicity against human K562 cells cocultured with human PBMC cells assessed as inhibition of cell proliferation at 0.01 to 1 uM incubated with PBMC cells for 18 hrs followed by co-incubation with K562 cells for 4 hrs by SYTOX blue staining based flow cytometric analysis; format: functional; conditions: dose 0.01-1 µM; outline: as §6
PBMC [22] = assay: Immunostimulatory activity in human PBMC cells assessed as increase in IL-10 production at 1 uM incubated for 18 hrs by flow cytometry analysis; format: functional, cell-based; outline: as §5
PBMC [23] = assay: Upregulation of IL-22 gene transcription in human PBMC cells at 1 uM incubated for 18 hrs by KEGG analysis; format: functional, cell-based; outline: as §7
CD4+ve Th [24] = assay: Induction of mouse ovalbumin specific CD4+ T cell activation assessed as increase in IFN-gamma expression at 1 uM preincubated for 18 hrs with mouse BDMC cells in presence of ovalbumin followed by washout and further coincubated with CD4+ T cells and measured after 72 hrs; format: functional, cell-based; outline: as §4
PBMC [25] = assay: Immunostimulatory activity in human PBMC cells assessed as increase in IL12p70 production at 1 uM incubated for 18 hrs by flow cytometry analysis; format: functional, cell-based; outline: as §5
CD8-positive T cell [26] = assay: Induction of mouse ovalbumin specific CD8-positive T cell activation assessed as increase in IL-6 expression at 1 uM preincubated for 18 hrs with mouse BDMC cells in presence of ovalbumin followed by washout and further coincubated with CD4+ T cells and measured after 72 hrs; format: functional, cell-based; outline: as §4
PBMC [27] = assay: Upregulation of IL-17F gene transcription in human PBMC cells at 1 uM incubated for 18 hrs by KEGG analysis; format: functional, cell-based; outline: as §7
PBMC [28] = assay: Upregulation of Tbx21 gene transcription in human PBMC cells at 1 uM incubated for 18 hrs by KEGG analysis; format: functional, cell-based; outline: as §7
PBMC [29] = assay: Upregulation of IL-17A gene transcription in human PBMC cells at 1 uM incubated for 18 hrs by KEGG analysis; format: functional, cell-based; outline: as §7
Mus musculus [30] = assay: Immuno-adjuvant activity in NIH/OlaHsd mouse assessed as increase in ovalbumin specific Th1 associated IgG2a production in sera at 50 ug, sc administered on day 0 and as booster dose on day 21 and 28 measured 7 days post last dose by ELISA; format: functional, organism-based; conditions: dose 50.0 µg, time 35.0 day
Mus musculus [31] = assay: Immuno-adjuvant activity in NIH/OlaHsd mouse assessed as increase in ovalbumin specific IgG production in sera at 50 ug, sc administered on day 0 and as booster dose on day 21 and 28 measured 7 days post last dose by ELISA; format: functional, organism-based; conditions: dose 50.0 µg, time 35.0 day
PBMC [32] = assay: Upregulation of CXCL9 gene transcription in human PBMC cells at 1 uM incubated for 18 hrs by KEGG analysis; format: functional, cell-based; outline: as §7
Mus musculus [33] = assay: Immuno-adjuvant activity in NIH/OlaHsd mouse assessed as increase in ovalbumin specific Th2 associated IgG1 production in sera at 50 ug, sc administered on day 0 and as booster dose on day 21 and 28 measured 7 days post last dose by ELISA; format: functional, organism-based; conditions: dose 50.0 µg, time 35.0 day
CD4+ve Th [34] = assay: Induction of mouse ovalbumin specific CD4+ T cell activation assessed as increase in TNF expression at 1 uM preincubated for 18 hrs with mouse BDMC cells in presence of ovalbumin followed by washout and further coincubated with CD4+ T cells and measured after 72 hrs; format: functional, cell-based; outline: as §4
PBMC [35] = assay: Upregulation of IFN-gamma gene transcription in human PBMC cells at 1 uM incubated for 18 hrs by KEGG analysis; format: functional, cell-based; outline: as §7
PBMC [36] = assay: Immunostimulatory activity in human PBMC cells assessed as increase in IL-8 production at 1 uM incubated for 18 hrs by flow cytometry analysis; format: functional, cell-based; outline: as §5

CCCCOc1nc(N)c2nc(O)n(Cc3ccc(C(=O)O)cc3)c2n1
Activity [1]: Non-Toxic | Activity [2]: 25.8% | Activity [3]: 0.05% | Activity [4]: 17.6% | Activity [5]: Non-Toxic | Activity [6]: 3.3% | Activity [7]: Non-Toxic | Activity [8]: 1.7%

CCCCOc1nc(N)c2nc(O)n(Cc3ccc(C(=O)NCCOCCNC(=O)CC[C@@H](NC(=O)[C@@H](NC(=O)CNC(=O)/C=C/c4ccc(O)c(OC)c4)C(C)C)C(=O)OCC)cc3)c2n1
Activity (CD4+ve Th [9]): Active | Activity (PBMC [10]): Active | Activity (MEC1): Active | Activity (PBMC [11]): Active | Activity (PBMC [12]): Active | Activity (RAW-Blue): Active | Activity [1]: Non-Toxic | Activity (CD8-positive T cell [13]): Active | Activity (PBMC [14]): Active | Activity (PBMC [15]): Active | Activity [2]: 28.9% | Activity (PBMC [16]): Active | Activity (CD8-positive T cell [17]): Active | Activity (PBMC [18]): Active | Activity (CD8-positive T cell [19]): Active | Activity (CD4+ve Th [20]): Active | Activity [3]: 4.5% | Activity (PBMC [21]): Active | Activity [4]: 54.5% | Activity (K562): Active | Activity (PBMC [22]): Active | Activity (PBMC [23]): Active | Activity (CD4+ve Th [24]): Active | Activity (PBMC [25]): Active | Activity [5]: Non-Toxic | Activity (CD8-positive T cell [26]): Active | Activity (PBMC [27]): Active | Activity (PBMC [28]): Active | Activity (PBMC [29]): Active | Activity (Mus musculus [30]): Active | Activity (Mus musculus [31]): Active | Activity (PBMC [32]): Active | Activity (Mus musculus [33]): Active | Activity [6]: 93% | Activity [7]: Non-Toxic | Activity (CD4+ve Th [34]): Active | Activity (PBMC [35]): Active | Activity (PBMC [36]): Active | Activity [8]: 4.7%
